Assay outcomes (PubChem BioAssay)
AF4-AF9 inh: MLL-AF4/AF9 protein interaction inhibition; inhibition, % at 10 µM; AlphaScreen, biotin-AF4 peptide binding to FLAG-AF9; P42568; AID 651704; 350,000 compounds, 0.47% hits;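 active = every replicate reaching a set inhibition limit, whatever the replicate mean, cut at about 25% in these data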;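 also: 0% = plate neutral control median and 100% = total signal loss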
Target sequence (P42568 whole entry, looked up): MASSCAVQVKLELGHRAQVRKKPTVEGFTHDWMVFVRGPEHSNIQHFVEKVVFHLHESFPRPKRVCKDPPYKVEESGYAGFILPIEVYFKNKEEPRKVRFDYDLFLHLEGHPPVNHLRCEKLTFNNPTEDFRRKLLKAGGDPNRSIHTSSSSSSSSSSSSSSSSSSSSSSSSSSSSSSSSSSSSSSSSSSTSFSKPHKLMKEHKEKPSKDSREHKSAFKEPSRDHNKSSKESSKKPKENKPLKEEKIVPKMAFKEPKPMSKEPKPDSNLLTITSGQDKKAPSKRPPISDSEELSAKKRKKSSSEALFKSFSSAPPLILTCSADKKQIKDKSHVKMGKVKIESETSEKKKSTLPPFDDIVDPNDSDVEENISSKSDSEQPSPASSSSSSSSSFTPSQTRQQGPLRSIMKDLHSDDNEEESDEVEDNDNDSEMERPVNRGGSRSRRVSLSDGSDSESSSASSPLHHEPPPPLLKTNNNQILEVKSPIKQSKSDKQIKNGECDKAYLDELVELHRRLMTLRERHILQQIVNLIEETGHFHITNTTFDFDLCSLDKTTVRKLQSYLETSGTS
PAX8 inh HTS: lowers PAX8-driven luciferase in RMG-I cells; 360,000 compounds, 1.2% hits; AID 652154; inhibition, % at 12.6 µM; RMG-I TPO-luciferase reporter, SteadyGlo, 24 h;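 active = mean replicate inhibition at least 60% with every replicate also reaching 60%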;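 also: luciferase light reporting Pax8 driven TPO promoter activity; plate controls were median of neutral control wells for no effect and mitoxantrone controls for full effect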
Glyco luc inh: blocks N-linked glycosylation in D54 reporter cells. 360,000 compounds, 0.23% hits. AID 588692. D54 ERlucT glycosylation luciferase reporter, 24 h; percent of 100 nM tunicamycin response. reporter increase, % at 12.5 µM;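 active = mean luciferase reporter signal, scaled so untreated is 0 and the glycosylation-blocking control 100, at or above a set limit in every replicate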;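 also: luciferase carries N-glycosylation sites so blocking glycosylation raises the light; 0% = median of neutral control wells and 100% = median of 100 nM tunicamycin wells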
EWS-Fli block: EWS/Fli transcriptional activity inhibition; A673 NR0B1-luciferase reporter, viability-normalised; AID 651661; inhibition, % at 12.6 µM; 350,000 compounds, 0.67% hits;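 active = mean inhibition of at least 50% after viability correction, with every replicate also passing that limit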;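 also: firefly luciferase signal divided by Alamar Blue viability fluorescence both relative to DMSO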
Env fusion inh: HIV envelope-mediated fusion inhibition. HeLa-JRFL Env/CEM21 cell fusion, luciferase. inhibition, % at 12.3 µM. 360,000 compounds, 1.1% hits;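 active = mean replicate inhibition score of at least 50 and every replicate individually at or above 50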;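 also: 0% = plate neutral controls and 100% = maraviroc near 300 nM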
FN deposit inh: fibronectin deposition inhibition. AH1F fibroblasts, Alexa488-fibronectin deposition fluorescence, overnight. inhibition, % at 12.6 µM. 350,000 compounds, 0.086% hits. AID 743247;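 active = mean inhibition across replicates of 30% or more, regardless of how many single replicates reach that level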;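 also: positive control wells lacked labelled fibronectin entirely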
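Schedule: 1 h cell adhesion before compound, then overnight fibronectin incubation; test system: AH1F fibroblast monolayer depositing Alexa488-labelled fibronectin into matrix; quantity: 10000 AH1F cells per well; probe or stimulus: fluorescent fibronectin at 24 nM final; signal: fluorescence, ex 485 nm, em 525 nm; evaluation: percent inhibition as loss of matrix-bound fibronectin fluorescence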
An asterisk follows results filed as active; ? = inconclusive; . = not tested or not shown; ! = a repeat was not active; [ ] = remark or other dose. Most compounds without a hit are left out; they make up all but 2.5% or so of the library.

SMILES | AF4-AF9 inh | PAX8 inh HTS | Glyco luc inh | EWS-Fli block | Env fusion inh | FN deposit inh
C[C@@H]1CN([C@H](C)CO)C(=O)c2cc(NC(=O)C3CCCCC3)ccc2O[C@@H](C)CCCCO[C@@H]1CN(C)Cc1ccc(Cl)c(Cl)c1 | 1 | . | . | -10 | 8[16.7 µM] | .
Cc1ccc(C)c(-n2c3nc(=O)[nH]c(=O)c-3cc3cc([N+](=O)[O-])ccc32)c1 | -16 | 34 | 10 | 70* | . | 13
COc1cccc(CN(C)Cc2nc3cc(C(F)(F)F)ccc3c(=O)[nH]2)c1 | 36* | 10 | 0 | -1 | 10 | 4
CC(C)NC(=O)N(C)C[C@@H]1Oc2c(NC(=O)c3cnccn3)cccc2C(=O)N([C@@H](C)CO)C[C@H]1C | -2 | -5 | . | . | . | .
Fc1ccc2c(-c3cccc(C(F)(F)F)c3)c(-c3ccccc3)ncc2c1 | . | -15 | -4 | -2 | 69* | 9
C#CCOCCOCCOCCNc1nc(N2CCOCC2)nc(N2CCN(C(=O)[C@H](CCCCN)n3cc(CN)nn3)CC2)n1 | 32* | 42 | 0 | -2 | -5 | -1
Cc1ccccc1S(=O)(=O)NCC[C@H]1CC[C@H](NS(=O)(=O)c2ccccc2C)[C@@H](CO)O1 | 3 | -5 | . | -10 | -28[16.7 µM] | .
C[C@@H]1CN([C@@H](C)CO)C(=O)c2cccc(NC(=O)c3cnccn3)c2O[C@@H]1CN(C)Cc1ccc(Cl)c(Cl)c1 | 4 | 9 | . | -5 | 6[16.7 µM] | .
CCCCNC(=O)C[C@H]1C[C@@]2(C(=O)OC)C(=C[C@H](C(C)(C)C)O[C@@H]2C)N(Cc2ccc3c(c2)OCO3)C1=O | 2 | -7 | . | 18 | 82* | 8
COc1ccc(S(=O)(=O)N2CCCCC2c2cc(C(=O)Nc3ccc4c(c3)OCO4)no2)cc1 (stereo not drawn) | 2 | 19 | -10 | -12 | 17 | 35*
CO[C@H]1CN(C)C(=O)c2cc(NC(=O)NC3CCCCC3)ccc2OC[C@H](C)N(CCc2ccccc2)C[C@@H]1C | 3 | . | . | 0 | 47[16.7 µM] | -5
COC(=O)C(CC#Cc1ccc2c(c1)[C@]1(C(=O)N2)[C@H](c2ccccc2OCCO)N2[C@H](c3ccccc3)[C@H](c3ccccc3)OC(=O)[C@H]2[C@@H]1C(=O)N1CCc2cc(OC)c(OC)cc2C1)C(=O)OC | 0 | -14 | . | 56* | -19[16.7 µM] | .
COc1cc2c(c(OC)c1OC)-c1ccc(SC)c(=O)cc1C(NC(=O)c1ccccc1)CC2 (stereo not drawn) | 1 | 67* | 12 | 30 | -235 | 8
CN(C)CCCN(C(=O)CCc1ccccc1)c1nc2ccc(F)cc2s1 | . | 2 | -3 | . | -54 | .
CN1c2ccc(-c3cccc(F)c3)cc2[C@@H]2[C@@H](CCN2C(=O)C2CCC2)[C@H]1CO | 9 | 37 | . | 4 | 10[16.7 µM] | 4
CC1(C)CC[C@]2(C(=O)O)CC[C@]3(C)C(=CC[C@@H]4[C@@]5(C)CC[C@H](O[C@@H]6O[C@H](C(=O)O)[C@@H](O)[C@H](O[C@@H]7OC[C@H](O)[C@H](O)[C@H]7O)[C@H]6O)C(C)(C)[C@@H]5CC[C@]43C)[C@@H]2C1 | 0 | 101* | -7 | ? | -30 | 51*
C[C@@H]1CCCCO[C@H](CN(C)Cc2ccc(C(F)(F)F)cc2)[C@H](C)CN([C@@H](C)CO)C(=O)c2cc(NC(=O)c3ccccc3)ccc2O1 | 1 | 85* | . | 64* | 21[16.7 µM] | 14
Cc1cnc(C)c(N2CCN(Cc3nc(-c4ccc(C)o4)oc3C)CC2)n1 | 5 | 1 | 0 | -5 | -4 | .
Cc1ccc(Nc2nc(-c3c(C)nc4ncccn34)cs2)cc1 | . | . | 12 | . | -284 | .
COc1ccc(S(=O)(=O)N(C)C[C@H]2Oc3ccc(NC(=O)Cn4cnnn4)cc3CC(=O)N([C@H](C)CO)C[C@H]2C)cc1 | 0 | . | . | 0 | -2[16.7 µM] | .
CC(=O)N1N=C(c2cccc(NS(=O)(=O)c3ccc(C)cc3)c2)CC1c1ccco1 (stereo not drawn) | 0 | 17 | -4 | . | -7 | 3
COc1ccc2c3c(n(C)c2c1)[C@H](CO)NCC31CCN(Cc2ccc(Cl)cc2)CC1 | 44* | . | . | 11 | . | .
O=C(C[C@H]1CC[C@H]2[C@@H](COC[C@H](O)CN2S(=O)(=O)c2ccccc2)O1)N1CCOCC1 | -12 | 7 | . | 2 | 3[16.7 µM] | 3
COc1ccc2c(c1)C(C)=CC(C)(C)N2S(=O)(=O)c1ccc(NC(C)=O)cc1 | 6 | 64* | 17 | 48 | -69 | 2
CC(=O)N(C)C[C@H]1Oc2ncc(C#Cc3cccnc3)cc2C(=O)N([C@H](C)CO)C[C@H]1C | -6 | . | . | 5 | -9[16.7 µM] | 5
Cc1cc(C)c2nc(N(CCN(C)C)C(=O)c3ccc4ccccc4c3)sc2c1 | 0 | -7 | -1 | 4 | 12 | -1
